Laboratory results as given in ChEMBL document CHEMBL4411301, “Design, Biological Evaluation, and Molecular Modeling of Tetrahydroisoquinoline Derivatives: Discovery of A Potent P-Glycoprotein Ligand Overcoming Multidrug Resistance in Cancer Stem Cells” (J Med Chem, 2019).
Activity calls are given as the source filed them.

Legend:
[1] = biological target: T1, ATP-dependent translocase ABCB1 (Homo sapiens, UniProt P08183); test: Inhibition of MDR1 in human primary glioblastoma stem cells assessed as increase in intracellular doxorubicin accumulation at 10 to 10000 nM after 3 hrs by spectrofluorimetric analysis; type: cell-based
T1 sequence (P08183 whole entry): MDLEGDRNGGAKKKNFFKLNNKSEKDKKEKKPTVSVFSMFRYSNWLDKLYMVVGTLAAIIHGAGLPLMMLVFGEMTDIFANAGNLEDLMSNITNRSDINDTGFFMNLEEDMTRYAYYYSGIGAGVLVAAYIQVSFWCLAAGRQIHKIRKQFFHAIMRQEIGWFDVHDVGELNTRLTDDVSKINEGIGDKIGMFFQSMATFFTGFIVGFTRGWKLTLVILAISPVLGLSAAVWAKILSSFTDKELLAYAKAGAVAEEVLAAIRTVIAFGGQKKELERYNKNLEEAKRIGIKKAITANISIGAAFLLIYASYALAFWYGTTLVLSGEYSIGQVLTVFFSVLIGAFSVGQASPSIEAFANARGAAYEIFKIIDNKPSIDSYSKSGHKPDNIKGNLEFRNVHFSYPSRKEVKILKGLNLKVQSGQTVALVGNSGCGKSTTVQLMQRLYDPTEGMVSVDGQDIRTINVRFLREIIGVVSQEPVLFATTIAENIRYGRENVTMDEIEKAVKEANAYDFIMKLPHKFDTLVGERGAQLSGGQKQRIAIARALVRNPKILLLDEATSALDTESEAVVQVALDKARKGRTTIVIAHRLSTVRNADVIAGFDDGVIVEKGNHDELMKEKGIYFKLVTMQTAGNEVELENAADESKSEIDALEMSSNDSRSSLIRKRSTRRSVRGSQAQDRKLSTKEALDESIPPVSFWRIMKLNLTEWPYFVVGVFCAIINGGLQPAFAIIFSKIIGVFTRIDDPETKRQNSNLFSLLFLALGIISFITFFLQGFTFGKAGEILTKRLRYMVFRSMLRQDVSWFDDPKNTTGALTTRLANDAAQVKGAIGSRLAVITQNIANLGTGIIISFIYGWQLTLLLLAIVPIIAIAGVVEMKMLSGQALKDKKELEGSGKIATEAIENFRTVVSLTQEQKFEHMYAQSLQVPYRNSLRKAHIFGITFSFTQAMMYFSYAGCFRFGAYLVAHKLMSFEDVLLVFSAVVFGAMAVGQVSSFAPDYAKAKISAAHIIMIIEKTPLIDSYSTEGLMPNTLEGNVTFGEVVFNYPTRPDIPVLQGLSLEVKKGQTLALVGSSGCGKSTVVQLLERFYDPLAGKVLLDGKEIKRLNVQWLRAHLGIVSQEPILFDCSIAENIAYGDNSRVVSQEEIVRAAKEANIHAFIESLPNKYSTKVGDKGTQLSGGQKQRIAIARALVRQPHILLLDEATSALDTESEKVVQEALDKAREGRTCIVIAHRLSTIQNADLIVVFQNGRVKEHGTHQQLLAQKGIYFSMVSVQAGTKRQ
Outline: (§1)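 Differentiated or stem cells from primary glioblastoma or mesothelioma of 3 patients (stem cells used within passage 6). Incubated 3 h with 5 µM doxorubicin, alone or with compound (DMSO 1% v/v). Washed, lysed in ethanol/0.3 N HCl, doxorubicin fluorescence read at ex 475/em 553 nm and expressed as nmol/mg cell protein via calibration curve. Duplicates, n=3, mean ± SEM.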

[2] = biological target: T1, ATP-dependent translocase ABCB1; test: Inhibition of MDR1 in human primary mesothelioma stem cells assessed as increase in intracellular doxorubicin accumulation at 10 to 10000 nM after 3 hrs by spectrofluorimetric analysis; type: cell-based; outline: as §1
Homo sapiens [3] = species on record: Homo sapiens; test: Induction of intracellular doxorubicin accumulation in human differentiated primary glioblastoma cells at 10 to 10000 nM after 3 hrs by spectrofluorimetric analysis; type: functional, cell-based; outline: as §1
Homo sapiens [4] = species on record: Homo sapiens; test: Induction of intracellular doxorubicin accumulation in human differentiated primary mesothelioma stem cells at 10 to 10000 nM after 3 hrs by spectrofluorimetric analysis; type: functional, cell-based; outline: as §1
[5] = biological target: T1, ATP-dependent translocase ABCB1; test: Inhibition of MDR1 in human primary glioblastoma stem cells assessed as increase in doxorubicin-induced reduction in cell viability at 1 uM after 72 hrs by ATPlite luminescence assay
Outline: (§2)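 Primary glioblastoma or mesothelioma differentiated and stem cells incubated 72 h with medium, 5 µM doxorubicin, 10 nM compound or 1 µM elacridar, alone or combined (DMSO 1% v/v). Viability by ATPlite luminescence as % of untreated RLU. Quadruplicates, n=3, mean ± SEM, one-way ANOVA.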

Homo sapiens [6] = species on record: Homo sapiens; test: Potentiation of doxorubicin-induced cytotoxicity in human differentiated primary glioblastoma cells assessed as increase in doxorubicin-induced reduction in cell viability at 1 uM after 72 hrs by ATPlite luminescence assay; type: functional, cell-based; outline: as §2
[7] = biological target: T1, ATP-dependent translocase ABCB1; test: Inhibition of MDR1 in human primary mesothelioma stem cells assessed as increase in doxorubicin-induced reduction in cell viability at 1 uM after 72 hrs by ATPlite luminescence assay; outline: as §2
Homo sapiens [8] = species on record: Homo sapiens; test: Potentiation of doxorubicin-induced cytotoxicity in human differentiated primary mesothelioma stem cells assessed as increase in doxorubicin-induced reduction in cell viability at 1 uM after 72 hrs by ATPlite luminescence assay; type: functional, cell-based; outline: as §2
[9] = biological target: T1, ATP-dependent translocase ABCB1; test: Inhibition of MDR1 in human primary glioblastoma stem cells assessed as increase in doxorubicin-induced reduction in cell viability at 1 uM after 24 hrs by LDH release assay
Homo sapiens [10] = species on record: Homo sapiens; test: Potentiation of doxorubicin-induced cytotoxicity in human differentiated primary glioblastoma cells assessed as increase in doxorubicin-induced reduction in cell viability at 1 uM after 24 hrs by LDH release assay; type: functional, cell-based
[11] = biological target: T1, ATP-dependent translocase ABCB1; test: Inhibition of MDR1 in human primary mesothelioma stem cells assessed as increase in doxorubicin-induced reduction in cell viability at 1 uM after 24 hrs by LDH release assay
Homo sapiens [12] = species on record: Homo sapiens; test: Potentiation of doxorubicin-induced cytotoxicity in human differentiated primary mesothelioma stem cells assessed as increase in doxorubicin-induced reduction in cell viability at 1 uM after 24 hrs by LDH release assay; type: functional, cell-based

COc1cc2c(cc1OC)CN(CCc1ccc(NC(=O)c3cccc4c(=O)c5cccc(OC)c5[nH]c34)cc1)CC2 [ELACRIDAR]
inactive: Activity (Homo sapiens [3]) | Activity (Homo sapiens [4]) | Activity (Homo sapiens [6]) | Activity (Homo sapiens [8]) | Activity (Homo sapiens [10]) | Activity (Homo sapiens [12])
Active: inhibition (INH) [1] | inhibition (INH) [2] | inhibition (INH) [5] | inhibition (INH) [7] | inhibition (INH) [9] | inhibition (INH) [11]
